ChEMBL document CHEMBL1208772, “Design, synthesis, and structure-activity relationship study of conformationally constrained analogs of indole-3-carboxamides as novel CB1 cannabinoid receptor agonists” (Bioorg Med Chem Lett, 2010)
≈ marks a conversion by molar mass, not a printed value.

Columns and labels:
Cannabinoid receptor 1 [1] = molecular target: T1, Cannabinoid receptor 1 (Homo sapiens, UniProt P21554); assay: Agonist activity at human cannabinoid CB1 receptor expressed in CHO cells after 5 hrs by luciferase reporter gene assay; format: functional, cell-based
T1 sequence (P21554 whole entry): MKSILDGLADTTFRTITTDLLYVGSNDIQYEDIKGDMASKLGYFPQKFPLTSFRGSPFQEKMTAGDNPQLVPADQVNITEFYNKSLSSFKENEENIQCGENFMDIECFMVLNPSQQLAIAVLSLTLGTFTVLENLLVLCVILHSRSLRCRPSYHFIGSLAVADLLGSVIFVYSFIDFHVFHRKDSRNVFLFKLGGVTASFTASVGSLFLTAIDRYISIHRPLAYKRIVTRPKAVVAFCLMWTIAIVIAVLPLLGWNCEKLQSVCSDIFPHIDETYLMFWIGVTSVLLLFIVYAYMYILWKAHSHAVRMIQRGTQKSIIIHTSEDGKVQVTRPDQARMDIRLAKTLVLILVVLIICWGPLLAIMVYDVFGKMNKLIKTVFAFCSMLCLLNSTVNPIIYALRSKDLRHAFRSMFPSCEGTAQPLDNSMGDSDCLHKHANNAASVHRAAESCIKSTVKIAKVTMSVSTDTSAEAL
Summary of the method: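 Functional agonism was tested in CHO cells doubly transfected with human CB1 and a luciferase reporter gene. Potency is reported as pEC50, the mean of three experiments.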

[2] = Aqueous solubility of the compound at citrate buffer of pH 4.9; format: physicochemical
Summary of the method: (§1)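 MSF solubility of the HCl salt was measured in citrate buffer (nominal pH 5) and in PBS (nominal pH 7.4). The final pH of each solution was recorded and reported alongside the solubility in mg/L.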

[3] = Aqueous solubility of the compound at phosphate buffer solution of pH 7; format: physicochemical; summary of the method: as §1
Cannabinoid receptor 1 [4] = molecular target: T1, Cannabinoid receptor 1; assay: Displacement of [3H]CP-55940 from human cannabinoid CB1 receptor expressed in insect Sf9 cells
Summary of the method: (§2)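 Affinity at CB1 and CB2 came from radioligand competition binding with [3H]CP 55,940 and is reported as pKi.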

Cannabinoid receptor 2 = Cannabinoid receptor 2 (Homo sapiens, UniProt P34972); assay: Displacement of [3H]CP-55940 from human cannabinoid CB2 receptor expressed in insect Sf9 cells; summary of the method: as §2
Chain of Cannabinoid receptor 2 (P34972 whole entry): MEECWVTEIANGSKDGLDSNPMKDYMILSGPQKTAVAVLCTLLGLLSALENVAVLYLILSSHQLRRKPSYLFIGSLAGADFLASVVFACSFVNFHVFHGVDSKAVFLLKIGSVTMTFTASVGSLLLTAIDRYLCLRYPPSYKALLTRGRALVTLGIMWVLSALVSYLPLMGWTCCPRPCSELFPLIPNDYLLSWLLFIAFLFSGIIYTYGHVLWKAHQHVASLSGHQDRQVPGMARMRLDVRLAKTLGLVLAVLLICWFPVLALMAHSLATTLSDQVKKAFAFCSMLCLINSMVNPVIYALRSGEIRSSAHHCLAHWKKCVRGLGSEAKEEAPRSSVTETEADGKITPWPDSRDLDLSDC

[5] = Aqueous solubility of the compound at phosphate buffer solution of pH 6.7; format: physicochemical
[6] = Aqueous solubility of the compound at citrate buffer of pH 5; format: physicochemical
[7] = Intrinsic clearance in mouse liver microsomes; format: ADME, Microsome
[8] = Cmax in ICR mouse plasma at 0.5 umol/kg, iv after 0.05 hrs; format: ADME, organism-based; design: dose 0.5 umol/kg, route intravenous
Summary of the method: (§3)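 ICR mice received a single iv dose in saline vehicle. Brain and plasma levels were measured with terminal sampling under CO2. Plasma Cmax was taken at t = 0.05 h. Brain exposure was given as Cmax, tmax and AUC over 0–1 h, plus a brain:plasma Cmax ratio from the same study.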

[9] = AUC in ICR mouse plasma at 0.5 umol/kg, iv; format: ADME; summary of the method: as §3
[10] = Clearance in ICR mouse at 0.5 umol/kg, iv; format: ADME, organism-based; conditions: in vivo; summary of the method: as §3
[11] = Elimination half life in ICR mouse at 0.5 umol/kg, iv; format: ADME, organism-based; conditions: in vivo, read-out: beta t1/2 (converted); summary of the method: as §3
[12] = Volume of distribution at steady state in ICR mouse at 0.5 umol/kg, iv; format: ADME, organism-based; conditions: in vivo, read-out: Vdss; summary of the method: as §3
[13] = Cmax in ICR mouse brain at 0.5 umol/kg, iv; format: ADME, organism-based; design: dose 0.5 umol/kg, route intravenous; summary of the method: as §3
[14] = Tmax in ICR mouse brain at 0.5 umol/kg, iv; format: ADME, organism-based; summary of the method: as §3
Brain = assay: AUC (0 to 1 hr) in ICR mouse brain at 0.5 umol/kg, iv; format: ADME, organism-based; design: dose 0.5 umol/kg, time < 1 hr, route intravenous; conditions: in vivo; summary of the method: as §3
[15] = Ratio of Cmax in brain to plasma in ICR mouse brain at 0.5 umol/kg, iv; format: ADME; conditions: brain and plasma; summary of the method: as §3
Mus musculus = assay: Antinociceptive activity against Freund's complete adjuvant-induced […] pain in iv dosed mouse assessed as increase in tail flick latency by tail flick test; format: functional

CCN1CCN(C(=O)c2cn3c4c(cccc24)OCC3C2CCCCC2)CC1 (configuration not stated)
EC50 (Cannabinoid receptor 1 [1]): 31.6 nM

CCN1CCN(C(=O)c2cn3c4c(cccc24)CCC3C2CCCCC2)CC1 (configuration not stated)
EC50 (Cannabinoid receptor 1 [1]): 25.1 nM
solubility [2]: 3510 µg/mL (≈ 9250 µM)
solubility [3]: 114 µg/mL (≈ 300 µM)

CCN1CCN(C(=O)c2cn3c4c(cccc24)OC[C@H]3C2CCCCC2)CC1
Ki (Cannabinoid receptor 1 [4]): 12.6 nM
Ki (Cannabinoid receptor 2): 3.98 nM

CCN1CCN(C(=O)c2cn3c4c(cccc24)OC[C@@H]3C2CCCCC2)CC1
EC50 (Cannabinoid receptor 1 [1]): > 10000 nM
solubility [2]: > 4000 µg/mL
solubility [3]: 308 µg/mL (≈ 807 µM)

CCN1CCN(C(=O)c2cn(CC3CCCCC3)c3c(OC)cccc23)CC1
solubility [5]: 216 µg/mL (≈ 563 µM)
EC50 (Cannabinoid receptor 1 [1]): 158 nM
solubility [6]: 3400 µg/mL (≈ 8860 µM)

O=C(c1cn2c3c(cccc13)OC[C@H]2C1CCCCC1)N1CCNCC1
EC50 (Cannabinoid receptor 1 [1]): 3980 nM

C[C@@H]1CN(C(=O)c2cn3c4c(cccc24)OC[C@H]3C2CCCCC2)C[C@H](C)N1
EC50 (Cannabinoid receptor 1 [1]): 126 nM

CCN1[C@H](C)CN(C(=O)c2cn(CC3CCCCC3)c3c(OC)cccc23)C[C@@H]1C
EC50 (Cannabinoid receptor 1 [1]): 10 nM

COc1cccc2c(C(=O)N3C[C@@H](C)N(C)[C@@H](C)C3)cn(CC3CCCCC3)c12
EC50 (Cannabinoid receptor 1 [1]): 25.1 nM

C[C@H]1CN(C(=O)c2cn3c4c(cccc24)OC[C@H]3C2CCCCC2)CCN1C
microsomal CLint [7]: > 180 µL/min/mg
Cmax [8]: 51.5 ng/mL
AUC [9]: 23.7 ng·h/mL
clearance [10]: 134 mL/min/kg
half-life [11]: 13.8 min
Vd [12]: 2.6 L/kg
Cmax [13]: 76.2 ng/g
Tmax [14]: 10.2 min
AUC (Brain): 44.6 ng·h/g
Kp [15]: 1.48
ED50 (Mus musculus): 0.19 µmol/kg
Ki (Cannabinoid receptor 1 [4]): 2 nM
Ki (Cannabinoid receptor 2): 0.398 nM

C[C@H]1CN(C(=O)c2cn3c4c(cccc24)OC[C@H]3C2CCCCC2)CCN1
EC50 (Cannabinoid receptor 1 [1]): 501 nM

C[C@@H]1CN(C)C[C@H](C)N1C(=O)c1cn2c3c(cccc13)OC[C@H]2C1CCCCC1
EC50 (Cannabinoid receptor 1 [1]): 63.1 nM

C[C@@H]1CNC[C@H](C)N1C(=O)c1cn2c3c(cccc13)OC[C@H]2C1CCCCC1
EC50 (Cannabinoid receptor 1 [1]): 794 nM
